Test results: ChEMBL document CHEMBL5058577, “EUbOPEN Chemogenomics Library 2 (Multiplex)” (2022)

Test system: U2OS
Test: Multiplex assay against U2OS
Type: toxicity, cell-based
Details: human
Summary of the method: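 Phenotypes for tubulin, mitochondrial mass and membrane permeability are expressed as per cents of healthy-nucleus cells. Cells were stained live at seeding with Hoechst33342, BioTracker Green Microtubule Cytoskeleton Dye, MitoTracker Red and Annexin V Alexa Fluor 680, then imaged after compound addition on a CQ1 microscope at 37°C and 5% CO2. Machine-learning gating in CellPathfinder separated Hoechst high-intensity objects from normal cells, divided normal cells by nuclear state (healthy, pyknosed, fragmented) and divided pyknosed cells into mitotic or apoptotic.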

[1] = 12 h, 1 µM, compound concentration 1 uM, replicate 1
[2] = 12 h, 1 µM, compound concentration 1 uM, replicate 2
[3] = 12 h, 10 µM, compound concentration 10 uM, replicate 1
[4] = 12 h, 10 µM, compound concentration 10 uM, replicate 2
[5] = 24 h, 1 µM, compound concentration 1 uM, replicate 1
[6] = 24 h, 1 µM, compound concentration 1 uM, replicate 2
[7] = 24 h, 10 µM, compound concentration 10 uM, replicate 1
[8] = 24 h, 10 µM, compound concentration 10 uM, replicate 2
[9] = 48 h, 1 µM, compound concentration 1 uM, replicate 1
[10] = 48 h, 1 µM, compound concentration 1 uM, replicate 2
[11] = 48 h, 10 µM, compound concentration 10 uM, replicate 1
[12] = 48 h, 10 µM, compound concentration 10 uM, replicate 2

`CCCCC1=NC2(CCCC2)C(=O)N1Cc1ccc(-c2ccccc2-c2nnn[nH]2)cc1` [IRBESARTAN] was tested, and the “Population Apoptotic (%)” value [1] was 83%, the “Population Fragmented Nuclei (%)” value [1] was 25% and the “Population Healthy Nuclei (%)” value [1] was 66%. The “Population Hoechst High Intensity Objects (%)” value [1] was 2%, the “Population Membrane Permeable-Phenotype (%)” value [1] was 5% and the “Population Mitochondria Different-Phenotype (%)” value [1] was 1%. The “Population Mitotic Cells (%)” value [1] was 16%, the “Population Normal (%)” value [1] was 97% and the “Population Pyknosed Nuclei (%)” value [1] was 7%. The “Population Tubulin-Different-Phenotype (%)” value [1] was 1%, the “Total Cell Count” value [1] was 233 and the “Population Apoptotic (%)” value [2] was 77%. The “Population Fragmented Nuclei (%)” value [2] was 9%, the “Population Healthy Nuclei (%)” value [2] was 82% and the “Population Hoechst High Intensity Objects (%)” value [2] was 0%. For the same molecule, the “Population Membrane Permeable-Phenotype (%)” value [2] was 11%, the “Population Mitotic Cells (%)” value [2] was 22% and the “Population Normal (%)” value [2] was 99%. For the same molecule, the “Population Tubulin-Different-Phenotype (%)” value [2] was 8%, the “Total Cell Count” value [2] was 124 and the “Population Apoptotic (%)” value [3] was 91%. For the same molecule, the “Population Fragmented Nuclei (%)” value [3] was 22%, the “Population Healthy Nuclei (%)” value [3] was 68% and the “Population Hoechst High Intensity Objects (%)” value [3] was 2%. The “Population Membrane Permeable-Phenotype (%)” value [3] was 4%, the “Population Mitochondria Different-Phenotype (%)” value [3] was 3% and the “Population Mitotic Cells (%)” value [3] was 8%. The “Population Normal (%)” value [3] was 97%, the “Population Pyknosed Nuclei (%)” value [3] was 9% and the “Population Tubulin-Different-Phenotype (%)” value [3] was 2%. The “Total Cell Count” value [3] was 254, the “Population Apoptotic (%)” value [4] was 100% and the “Population Fragmented Nuclei (%)” value [4] was 18%. For the same molecule, the “Population Healthy Nuclei (%)” value [4] was 74%, the “Population Hoechst High Intensity Objects (%)” value [4] was 0% and the “Population Membrane Permeable-Phenotype (%)” value [4] was 8%. The “Population Mitochondria Different-Phenotype (%)” value [4] was 6%, the “Population Mitotic Cells (%)” value [4] was 0% and the “Population Normal (%)” value [4] was 100%. The “Population Pyknosed Nuclei (%)” value [4] was 8%, the “Population Tubulin-Different-Phenotype (%)” value [4] was 8% and the “Total Cell Count” value [4] was 100. For the same molecule, the “Population Apoptotic (%)” value [5] was 70%, the “Population Fragmented Nuclei (%)” value [5] was 23% and the “Population Healthy Nuclei (%)” value [5] was 69%. For the same molecule, the “Population Hoechst High Intensity Objects (%)” value [5] was 3%, the “Population Membrane Permeable-Phenotype (%)” value [5] was 6% and the “Population Mitochondria Different-Phenotype (%)” value [5] was 3%. The “Population Mitotic Cells (%)” value [5] was 29%, the “Population Normal (%)” value [5] was 96% and the “Population Pyknosed Nuclei (%)” value [5] was 7%. For the same molecule, the “Population Tubulin-Different-Phenotype (%)” value [5] was 3%, the “Total Cell Count” value [5] was 241 and the “Population Apoptotic (%)” value [6] was 66%. For the same molecule, the “Population Fragmented Nuclei (%)” value [6] was 12%, the “Population Healthy Nuclei (%)” value [6] was 76% and the “Population Hoechst High Intensity Objects (%)” value [6] was 2%. For the same molecule, the “Population Membrane Permeable-Phenotype (%)” value [6] was 9%, the “Population Mitochondria Different-Phenotype (%)” value [6] was 2% and the “Population Mitotic Cells (%)” value [6] was 33%. The “Population Normal (%)” value [6] was 97%, the “Population Pyknosed Nuclei (%)” value [6] was 10% and the “Population Tubulin-Different-Phenotype (%)” value [6] was 4%. The “Total Cell Count” value [6] was 142, the “Population Apoptotic (%)” value [7] was 96% and the “Population Fragmented Nuclei (%)” value [7] was 18%. For the same molecule, the “Population Healthy Nuclei (%)” value [7] was 73%, the “Population Hoechst High Intensity Objects (%)” value [7] was 2% and the “Population Membrane Permeable-Phenotype (%)” value [7] was 6%. For the same molecule, the “Population Mitochondria Different-Phenotype (%)” value [7] was 3%, the “Population Mitotic Cells (%)” value [7] was 4% and the “Population Normal (%)” value [7] was 97%. For the same molecule, the “Population Pyknosed Nuclei (%)” value [7] was 8%, the “Population Tubulin-Different-Phenotype (%)” value [7] was 4% and the “Total Cell Count” value [7] was 301. For the same molecule, the “Population Apoptotic (%)” value [8] was 91%, the “Population Healthy Nuclei (%)” value [8] was 72% and the “Population Hoechst High Intensity Objects (%)” value [8] was 0%. For the same molecule, the “Population Membrane Permeable-Phenotype (%)” value [8] was 7%, the “Population Mitotic Cells (%)” value [8] was 8% and the “Population Normal (%)” value [8] was 99%. The “Population Tubulin-Different-Phenotype (%)” value [8] was 3%, the “Total Cell Count” value [8] was 135 and the “Population Apoptotic (%)” value [9] was 97%. The “Population Fragmented Nuclei (%)” value [9] was 18%, the “Population Healthy Nuclei (%)” value [9] was 71% and the “Population Hoechst High Intensity Objects (%)” value [9] was 2%. The “Population Membrane Permeable-Phenotype (%)” value [9] was 5%, the “Population Mitochondria Different-Phenotype (%)” value [9] was 2% and the “Population Mitotic Cells (%)” value [9] was 2%. The “Population Normal (%)” value [9] was 97%, the “Population Pyknosed Nuclei (%)” value [9] was 10% and the “Population Tubulin-Different-Phenotype (%)” value [9] was 2%. The “Total Cell Count” value [9] was 357, the “Population Apoptotic (%)” value [10] was 94% and the “Population Fragmented Nuclei (%)” value [10] was 14%. The “Population Healthy Nuclei (%)” value [10] was 76%, the “Population Hoechst High Intensity Objects (%)” value [10] was 4% and the “Population Membrane Permeable-Phenotype (%)” value [10] was 6%. The “Population Mitochondria Different-Phenotype (%)” value [10] was 1%, the “Population Mitotic Cells (%)” value [10] was 5% and the “Population Normal (%)” value [10] was 95%. For the same molecule, the “Population Pyknosed Nuclei (%)” value [10] was 9%, the “Total Cell Count” value [10] was 198 and the “Population Apoptotic (%)” value [11] was 89%. For the same molecule, the “Population Fragmented Nuclei (%)” value [11] was 14%, the “Population Healthy Nuclei (%)” value [11] was 75% and the “Population Hoechst High Intensity Objects (%)” value [11] was 3%. For the same molecule, the “Population Membrane Permeable-Phenotype (%)” value [11] was 7%, the “Population Mitochondria Different-Phenotype (%)” value [11] was 3% and the “Population Mitotic Cells (%)” value [11] was 10%. The “Population Normal (%)” value [11] was 96%, the “Population Pyknosed Nuclei (%)” value [11] was 9% and the “Population Tubulin-Different-Phenotype (%)” value [11] was 3%. For the same molecule, the “Total Cell Count” value [11] was 419, the “Population Apoptotic (%)” value [12] was 94% and the “Population Fragmented Nuclei (%)” value [12] was 16%. The “Population Healthy Nuclei (%)” value [12] was 72%, the “Population Hoechst High Intensity Objects (%)” value [12] was 4% and the “Population Membrane Permeable-Phenotype (%)” value [12] was 9%. The “Population Mitochondria Different-Phenotype (%)” value [12] was 7%, the “Population Mitotic Cells (%)” value [12] was 5% and the “Population Normal (%)” value [12] was 95%. The “Population Pyknosed Nuclei (%)” value [12] was 10%, the “Population Tubulin-Different-Phenotype (%)” value [12] was 7% and the “Total Cell Count” value [12] was 175.
